The values below come from ChEMBL document CHEMBL1147658, “[2-11C]isopropyl-, [1-11C]ethyl-, and [11C]methyl-labeled phenoxyphenyl acetamide derivatives as positron emission tomography ligands for the peripheral benzodiazepine receptor: radiosynthesis, uptake, and in vivo binding in brain” (J Med Chem, 2006).

The test system of data set [1] is Rattus norvegicus. Description: Ratio for decrease in uptake in iv dosed Sprague-Dawley rat brain olfactory bulb to frontal cortex after 30 mins per gram of wet tissue in presence of 1 mg/kg DAA1106. The note with it: in vivo, 0.5 h. It counts as ADME, organism-based. Also noted: dose 1 mg/kg, route intravenous. In short, it runs like this: (§1)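 Rats given [11C]ligand 45-50 MBq iv, alone or mixed with nonradioactive DAA1106 (1 mg/kg in 10% EtOH/saline). Killed 30 min later under ether. Brains frozen, cut into 20 µm sagittal cryosections and exposed to imaging plates for 60 min. Regional radioactivity read by bioimaging analyzer; brain uptake expressed as % injected dose per gram wet tissue (n=3).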

In data set [2] the test system is Rattus norvegicus. Description: Decrease in uptake in iv dosed Sprague-Dawley rat brain frontal cortex after 30 mins per gram of wet tissue in presence of 1 mg/kg DAA1106. It counts as ADME, organism-based. Also noted: dose 1 mg/kg, route intravenous. The note with it: in vivo, 0.5 h. In short, it runs like this:
as §1

Data set [3] concerns Rattus norvegicus. Description: Ratio for decrease in uptake in iv dosed Sprague-Dawley rat brain cerebellum to frontal cortex after 30 mins per gram of wet tissue in presence of 1 mg/kg DAA1106. It counts as ADME, organism-based. Also on record: dose 1 mg/kg, route intravenous. The note with it: in vivo, 0.5 h. Summed up: as §1
Data set [4] has as its system Rattus norvegicus. Description: Decrease in uptake in iv dosed Sprague-Dawley rat brain striatum after 30 mins per gram of wet tissue in presence of 1 mg/kg DAA1106. It counts as ADME, organism-based. The note with it: in vivo, 0.5 h. Also noted: dose 1 mg/kg, route intravenous. Summed up:
as §1

Data set [5] in a line: Plasma half life in iv dosed monkey. It counts as ADME, organism-based, Macaca mulatta. The note with it: rhesus monkey. In short, it runs like this:
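Monkey given [11C]ligand 70-80 MBq iv. Arterial blood drawn at 1, 2, 5, 10, 20, 30 and 60 min. Plasma deproteinized with CH3CN and analysed by radio-HPLC for percentage of unchanged ligand.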

Data set [6] concerns Rattus norvegicus. Description: Ratio for decrease in uptake in iv dosed Sprague-Dawley rat brain striatum to frontal cortex after 30 mins per gram of wet tissue in presence of 1 mg/kg DAA1106. It counts as ADME, organism-based. Also on record: dose 1 mg/kg, route intravenous. To be noted: in vivo, 0.5 h. Summed up: as §1
Data set [7] has as its system Rattus norvegicus. Description: Decrease in uptake in iv dosed Sprague-Dawley rat brain olfactory bulb after 30 mins per gram of wet tissue in presence of 1 mg/kg DAA1106. It counts as ADME, organism-based. Also noted: dose 1 mg/kg, route intravenous. To be noted: in vivo, 0.5 h. In short, it runs like this: as §1
Data set [8] deals with Rattus norvegicus. Description: Uptake in iv dosed Sprague-Dawley rat brain after 30 mins per gram of wet tissue. It counts as ADME, organism-based. To be noted: in vivo, 0.5 h. In short, it runs like this: as §1
For data set [9], the system named is Rhesus monkey. Description: Decrease in uptake in iv dosed rhesus monkey brain occipital cortex after 90 mins in presence of 1 mg/kg DAA1106. It counts as ADME, organism-based, Macaca mulatta. Also noted: dose 1 mg/kg, route intravenous. To be noted: in vivo, 1.5 h. Summed up:
(§2)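 One awake male rhesus monkey (about 7.5 kg) imaged by 3D dynamic PET for 90 min after [11C]ligand 70-80 MBq iv. Blocker given iv 2 min before tracer: DAA1106 1 mg/kg, or PK11195 5 mg/kg, each in 10% EtOH/saline. Time-activity curves taken from 5 mm ROI on occipital cortex, as % dose/mL.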

Data set [10] concerns the target T1, Translocator protein (Rattus norvegicus, UniProt P16257). Description: Displacement of [11C][…] from Sprague-Dawley rat brain PBR. It counts as tissue-based. A general note: Displacement assays read how much labelled ligand stays bound in the presence of the test substance.
The target of data set [11] is GABA-A receptor; anion channel. Description: Displacement of [11C]Flumazenil from Sprague-Dawley rat brain CBR. It counts as tissue-based.
A short description of data set [12]: Distribution coefficient of the compound, log D. It counts as physicochemical. To be noted: octanol/water. Summed up:
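[11C]ligand (3-5 MBq) shaken with 1-octanol and 10 mM phosphate buffer pH 7.4, 5 mL each, then equilibrated 1 h at room temperature. Both phases counted by gamma counter; log D taken as the organic/aqueous concentration ratio (n=3).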

Data set [13] deals with T1, Translocator protein. Description: Displacement of [11C]DAA1106 from Sprague-Dawley rat brain PBR. It counts as tissue-based.
Data set [14] has as its system Rattus norvegicus. Description: Decrease in uptake in iv dosed Sprague-Dawley rat brain cerebellum after 30 mins per gram of wet tissue in presence of 1 mg/kg DAA1106. It counts as ADME, organism-based. Also on record: dose 1 mg/kg, route intravenous. The note with it: in vivo, 0.5 h. In short, it runs like this:
as §1

In data set [15] the test system is Rhesus monkey. Description: Decrease in uptake in iv dosed rhesus monkey brain occipital cortex after 90 mins in presence of 5 mg/kg […]. It counts as ADME, organism-based, Macaca mulatta. Also on record: dose 5 mg/kg, route intravenous. To be noted: in vivo, 1.5 h. Summed up:
as §2

T1 sequence (P16257 whole entry, looked up): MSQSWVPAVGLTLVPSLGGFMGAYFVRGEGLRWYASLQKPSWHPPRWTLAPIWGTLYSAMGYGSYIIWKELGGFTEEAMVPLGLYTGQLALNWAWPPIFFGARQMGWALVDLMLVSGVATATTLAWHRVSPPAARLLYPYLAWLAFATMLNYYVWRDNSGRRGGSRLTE

A word on the half-life: it is the time in which the quantity being followed falls by half. `CC(=O)N(Cc1ccccc1O[11CH3])c1ccc(Cl)cc1Oc1ccccc1`: the figures for the Ratio in data set [1], in [3] and in data set [6] were 2.3, 1 and 1, respectively. Further, the Drug uptake in data set [2] is listed as 63%; in [4] it was 63%; in data set [7], 37%; in data set [8], 0.32%; in data set [9], 60%. The same compound came in with a half-life in data set [5] of 21 min.
As to `CC(=O)N(Cc1ccccc1O[11CH](C)C)c1ccc(Cl)cc1Oc1ccccc1`, the results for the Ratio in [1], in [3] and in data set [6] were 1.5, 1 and 1, respectively. The Drug uptake was 63% in data set [2], 63% in data set [4], 43% in data set [7] and 0.17% in data set [8]. In addition, the half-life in [5] was found to be 13 min.
One may read the Ki as the equilibrium dissociation constant of an inhibitor or competing ligand from its target. Turning to `COc1ccc(OC)c(CN(C(C)=O)c2cc(F)ccc2Oc2ccccc2)c1`, the values for the Ki in data set [10] and in data set [11] were 0.095 nM and above 1000 nM, respectively.
Consider `C[11CH2]Oc1ccccc1CN(C(C)=O)c1ccc(Cl)cc1Oc1ccccc1`, for which the Ratio is on record as 1.5 in data set [1], 1 in data set [3] and 1 in data set [6]. Besides, the Drug uptake in [2] is reported as 63%; in data set [4] it was 63%; in data set [7], 33%; in data set [8], 0.27%. The half-life in data set [5] stood at 20 min.
A word on the logD: it is the decadic logarithm of the distribution of all forms, ionised or not, between an organic phase and buffer at a given pH. Consider `COc1ccccc1CN(C(C)=O)c1ccc(Cl)cc1Oc1ccccc1`, for which, in data set [12], the logD turned out to be 3.74. Also, the Ki in [10] was 0.074 nM; in data set [13], 0.31 nM; in data set [11], above 1000 nM.
As for `CCOc1ccccc1CN(C(C)=O)c1ccc(Cl)cc1Oc1ccccc1`, the logD in data set [12] worked out at 3.81. Moreover, the Ki is 0.098 nM in data set [10], 0.41 nM in [13] and above 1000 nM in data set [11].
On to `CCC(C)N(C)C(=O)c1cc2ccccc2c(-c2ccccc2Cl)n1` (configuration not stated) [PK-11195], for which the figures for the Drug uptake in [14] and in data set [15] were 44% and 70%, respectively. In data set [11], this compound came in with a Ki above 1000 nM.
On to `CC(=O)N(Cc1ccccc1OC(C)C)c1ccc(Cl)cc1Oc1ccccc1`, for which the logD in data set [12] was found to be 4.02. Moreover, the Ki in data set [10] is 0.19 nM; in data set [13], 0.68 nM; in data set [11] it was above 1000 nM.
